Experimental data as given in ChEMBL document CHEMBL4020760, “Discovery of a Small Molecule Probe That Post-Translationally Stabilizes the Survival Motor Neuron Protein for the Treatment of Spinal Muscular Atrophy” (J Med Chem, 2017).
Converted amounts (≈) assume the structure as drawn. Values belong to the molecule of their own block, whether it stands above or below them. The source made the active and inactive calls. The calls are words filed in the database; no cut-off is given here. Peptide text beside a SMILES is read from it. * marks the point of attachment. Cbz = O=C(OCc1ccccc1)*

Legend:
HEK293 [1] = test: Effect on cycloheximide-induced reduction in basal level of polyubiquitinated protein level in HEK293 cells at 1 uM pretreated for 2 hrs followed by cycloheximide addition measured after 6 hrs by SDS-PAGE analysis; assay type: functional, cell-based; conditions: Homo sapiens
Summary of the method: (§1)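 HEK293 cells pretreated 2 h with test compound or MG-132 (1 and 10 μM), then DMSO or cycloheximide (10 μM) added and incubated a further 6 h; final DMSO 0.2%. Lysates run on 4–15% gradient SDS-PAGE; anti-ubiquitin blot for polyubiquitinated proteins, tubulin as loading control.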

Homo sapiens [2] = species on record: Homo sapiens; test: Inhibition of proteasome in HEK293 cells assessed as increase in polyubiquitinated protein level at 1 and 10 uM incubated for 2 hrs by SDS-PAGE analysis; assay type: cell-based; summary of the method: as §1
Homo sapiens [3] = species on record: Homo sapiens; test: Inhibition of proteasome in HEK293 cells assessed as stabilization of SMN protein by measuring increase in SMN protein half life at 10 uM by pulse-chase experiment; assay type: cell-based
[4] = biological target: Survival motor neuron protein (Homo sapiens) (UniProt Q16637); test: Stabilization of human SMN protein expressed in HEK293 cells expressing SMN2 promoter after 24 hrs by luciferase reporter gene assay relative to control; assay type: cell-based
Survival motor neuron protein (Homo sapiens), sequence (Q16637 whole entry, the tested form may be a part): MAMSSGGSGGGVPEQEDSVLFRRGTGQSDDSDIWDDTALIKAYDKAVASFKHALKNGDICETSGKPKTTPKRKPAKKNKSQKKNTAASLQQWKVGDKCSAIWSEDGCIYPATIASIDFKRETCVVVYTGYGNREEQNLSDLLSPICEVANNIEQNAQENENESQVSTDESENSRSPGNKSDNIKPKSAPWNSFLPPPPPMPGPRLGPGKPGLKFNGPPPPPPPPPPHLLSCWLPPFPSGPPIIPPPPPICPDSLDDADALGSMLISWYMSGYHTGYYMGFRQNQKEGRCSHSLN
Summary of the method: (§2)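 SMN2-luc reporter cells seeded at 25,000/well overnight, then treated 24 h with six doses (3-fold serial dilutions, top final 10 or 30 μM), 0.1% DMSO. Firefly and Renilla luciferase read by dual-luciferase assay, normalized to DMSO as percent; EC50 and maximal activation from curves. Mean ± SEM, ≥3 trials.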

Plasma [5] = test: Half life in mouse plasma after 60 mins; assay type: ADME, cell-free; conditions: 1 h
HEK293 [6] = test: Inhibition of autophagy in HEK293 cells assessed as increase in p62 level at 10 uM after 8 hrs by immunoblot analysis; conditions: Homo sapiens
HEK293 [7] = test: Inhibition of autophagy in HEK293 cells assessed as increase in LC3-2 level at 10 uM after 8 hrs by immunoblot analysis; conditions: Homo sapiens
[8] = biological target: Survival motor neuron protein (Homo sapiens) (UniProt Q16637); test: Stabilization of SMN protein in 3813T fibroblasts derived from human SMA patient assessed as increase in SMN protein level at 2 uM after 48 hrs by SDS-PAGE and immunoblot
Liver [9] = test: Half life in human liver microsomes; assay type: ADME, microsome
Summary of the method: (§3)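 Compound stability in mouse and human liver microsomes, expressed as half-life in min.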

Brain = test: Cmax in mouse brain at 20 mg/kg, ip after 30 mins; assay type: ADME, organism-based; parameters: dose 20 mg/kg, route intraperitoneal; conditions: in vivo, 0.5 h, BLD = below limit of detection
[10] = biological target: Survival motor neuron protein (Homo sapiens) (UniProt Q16637); test: Stabilization of SMN protein in 3813T fibroblasts derived from human SMA patient assessed as increase in SMN protein level at 2 uM after 48 hrs by SDS-PAGE and immunoblot
Summary of the method: (§4)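 hTERT-immortalized SMA patient 3813T fibroblasts seeded at 6000/well, next day dosed for 48 h at indicated concentrations, 0.1% DMSO. Lysed in boiling buffer (150 mM NaCl, 10 mM Tris pH 8.0, 2% SDS), run on 10% SDS-PAGE, SMN immunoblotted, normalized to tubulin or actin as fold over DMSO; one-way ANOVA with Dunnett.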

Liver [11] = test: (§5) Half life in mouse liver microsomes; assay type: ADME, microsome; conditions: microsomes; summary of the method: as §3
[12] = Cmax in mouse plasma at 20 mg/kg, ip; assay type: ADME, organism-based; parameters: dose 20 mg/kg, route intraperitoneal; conditions: plasma
[13] = Cmax in mouse brain at 20 mg/kg, ip; assay type: ADME, organism-based; parameters: dose 20 mg/kg, route intraperitoneal
[14] = Aqueous solubility of the compound at pH 7.4; assay type: physicochemical; conditions: aqueous solution
Summary of the method: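 Kinetic solubility measured in aqueous medium at pH 7.4.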

[15] = biological target: Survival motor neuron protein (Homo sapiens) (UniProt Q16637); test: Stabilization of SMN protein in 3813T fibroblasts derived from human SMA patient assessed as increase in SMN protein level after 48 hrs by SDS-PAGE and immunoblot; summary of the method: as §4
Plasma [16] = test: Cmax in mouse plasma at 20 mg/kg, ip after 30 mins; assay type: ADME, organism-based; parameters: dose 20 mg/kg, route intraperitoneal; conditions: in vivo, 0.5 h, BLD = below limit of detection
[17] = biological target: Survival motor neuron protein (Homo sapiens) (UniProt Q16637); test: Stabilization of SMN protein in 3813T fibroblasts derived from human SMA patient assessed as increase in SMN protein level after 48 hrs by SDS-PAGE and immunoblot
[18] = Stabilization of human […] expressed in HEK293 cells expressing SMN2 promoter after 24 hrs by luciferase reporter gene assay; assay type: cell-based; conditions: HEK293, 24 h; summary of the method: as §2
Renilla = test: Effect on renilla recombinant luciferase protein expressed in HEK293 cells at 10 uM after 24 hrs in presence of 10 uM cycloheximide by renilla luciferase reporter gene assay; assay type: cell-based
Summary of the method: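 SMN2-luc reporter cells given cycloheximide (10 μM) together with compound (10 μM) or DMSO. Lysed at set time points; SMN-luc and Renilla-luc activities measured.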

[19] = biological target: Survival motor neuron protein (Homo sapiens) (UniProt Q16637); test: Stabilization of human luc fused SMN protein expressed in HEK293 cells at 10 uM after 24 hrs in presence of 10 uM cycloheximide by luciferase reporter gene assay; assay type: cell-based
Summary of the method: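 SMN2-luciferase reporter cells were maintained in high-glucose DMEM with 10% FBS, Pen/Strep and hygromycin at 37 °C. They were treated at the same time with cycloheximide (10 μM), to block protein synthesis, and with compound or DMSO. Cells were lysed at set time points, and SMN2-luc (firefly) and Renilla-luc activities were read by dual-luciferase assay.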

[20] = biological target: Survival motor neuron protein (Homo sapiens) (UniProt Q16637); test: Stabilization of SMN protein in HEK293 cells assessed as increase in SMN protein half life at 10 uM by pulse-chase experiment; assay type: cell-based
HEK293 [21] = test: Stabilization of human […] expressed in HEK293 cells expressing SMN2 promoter after 24 hrs by luciferase reporter gene assay relative to control; assay type: cell-based; conditions: in the assay text read “SMN protein” for “SMN mRNA”; summary of the method: as §2
HEK293 [22] = test: Effect on human luciferase-tagged SMN mRNA expressed in HEK293 cells assessed as SMN exon 7 included transcript at 10 uM after 24 hrs by qRT-PCR relative to GAPDH mRNA expression; assay type: cell-based
Summary of the method: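 SMN2-luciferase reporter cells treated with compound; total RNA isolated with Trizol, DNase I treated and reverse transcribed. SYBR Green qPCR for SMN exon 7-included and full-length transcripts, with GAPDH as reference.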

[23] = as §5; assay type: ADME, microsome; conditions: liver microsomes; summary of the method: as §3

SMILES: CC(C)C[C@@H](C=O)NC(=O)[C@H](CC(C)C)NC(=O)[C@H](CC(C)C)NC(=O)OCc1ccccc1 (Cbz-Leu-Leu-Leu-aldehyde)
- Activity (HEK293 [1]): Active
- inhibition (Homo sapiens [2]): Active
- inhibition (Homo sapiens [3]): Active

SMILES: CC(C)c1nc(NC(=O)c2ccc(F)c(Cl)c2)cs1
- Activity [4]: 131%

SMILES: O=C(Nc1ccc(F)c(Cl)c1)c1cc(Cc2ccccc2)on1
- Activity [4]: 116%

- t1/2 (Plasma [5]): 5 min
SMILES: CC(C)c1cc(C(=O)N(C)c2ccc(F)c(Cl)c2)no1
- Activity [4]: inactive

SMILES: CC(C)Cc1cc(C(=O)Nc2ccc(F)c(Cl)c2)no1
- Activity [4]: 180%

- t1/2 (Plasma [5]): 9 min
SMILES: CC(C)c1cc(C(=O)Nc2ccccc2F)no1
- Activity [4]: 175%

SMILES: CC(C)c1cc(CNc2ccc(F)c(Cl)c2)no1
- Activity [4]: 137%

SMILES: CC(C)c1cc(C(=O)Nc2nc3ccccc3s2)no1
- Activity [4]: 124%

SMILES: CC(C)c1cc(C(=O)Oc2ccc(F)c(Cl)c2)no1
- Activity [4]: inactive

SMILES: O=C(Nc1ccc(F)c(Cl)c1)c1cc(C2CCCCC2)on1
- Activity [4]: inactive

- t1/2 (Plasma [5]): 183 min
SMILES: CC(C)c1cc(NC(=O)c2ccc(F)c(Cl)c2)no1
- Activity [4]: 188%

SMILES: CCN(CC)CCCC(C)Nc1ccnc2cc(Cl)ccc12 (stereo unspecified)
- Activity (HEK293 [6]): Active
- Activity (HEK293 [7]): Active

- t1/2 (Liver [9]): > 120 min
- Cmax (Brain): Bld
- t1/2 (Liver [11]): > 120 min
- Cmax [12]: 2 to 3 ng/mL
- Cmax [13]: 5 to 6 ng/mL
- t1/2 (Plasma [5]): < 5 min
- solubility kinetic [14]: 77 µM (≈ 17.8 µg/mL)
- Cmax (Plasma [16]): Bld
SMILES: CC(C)c1cc(C(=O)Nc2ccccn2)no1
- fold change (FC) [8]: 2
- fold change (FC) [10]: 2
- Activity [4]: 195%
- Activity [15]: Dose-dependent effect
- Activity [17]: Dose-dependent effect

SMILES: CC(C)(C)c1cc(C(=O)Nc2ccc(F)c(Cl)c2)no1
- Activity [4]: 140%

SMILES: CC(C)c1cc(C(=O)Nc2cccc(Cl)c2)no1
- Activity [4]: 160%

SMILES: CC(C)c1cc(C(=O)NC2Cc3ccccc3C2)no1
- Activity [4]: inactive

SMILES: CC(C)c1cc(C(=O)Nc2ccc(Cl)cc2)no1
- Activity [4]: 168%

SMILES: CC(C)c1cc(C(=S)Nc2ccc(F)c(Cl)c2)no1
- Activity [4]: 120%

- t1/2 (Liver [11]): < 5 min
SMILES: O=C(Nc1ncc(C2CCC2)s1)c1ccc(F)c(Cl)c1

- t1/2 (Liver [11]): < 5 min
- solubility kinetic [14]: 12 µM (≈ 3.24 µg/mL)
SMILES: CC(C)c1cc(C(=O)Nc2nc3ccccc3[nH]2)no1
- Activity [4]: 211%

SMILES: Cc1cc(C(=O)Nc2ccc(F)c(Cl)c2)no1
- Activity [4]: inactive

SMILES: O=C(Nc1ccc(F)c(Cl)c1)c1cc(C2CCCC2)on1
- Activity [4]: inactive

SMILES: CCc1cc(C(=O)Nc2ccc(F)c(Cl)c2)no1
- Activity [4]: 165%

SMILES: CC(C)c1cc(C(=O)Nc2ccccc2Cl)no1
- Activity [4]: 114%

SMILES: CC(C)c1cc(C(=O)Nc2cccnc2)no1
- Activity [4]: 94%

- t1/2 (Plasma [5]): < 5 min
SMILES: CC(C)c1cc(C(=O)N2CCc3ccccc32)no1
- Activity [4]: 164%

- EC50 [18]: 8.3 µM
SMILES: COc1cc2c(c(OC)c1OC)C(c1cc(Br)ccc1F)CC(=O)N2 (stereo unspecified)
- Activity (Renilla): Active
- Activity [19]: Active
- Activity [20]: inactive
- Activity (HEK293 [21]): 186%

- t1/2 (Liver [11]): < 5 min
- solubility kinetic [14]: 49 µM (≈ 12.2 µg/mL)
SMILES: CC(C)c1cc(C(=O)Nc2cccc(F)c2)no1
- Activity [4]: 180%

SMILES: CC(C)c1cc(C(=O)Nc2ccncc2)no1
- Activity [4]: inactive

SMILES: COc1ccccc1NC(=O)c1cc(C(C)C)on1
- Activity [4]: 80%

SMILES: Cc1ccc(NC(=O)c2cc(C(C)C)on2)cc1
- Activity [4]: 200%

- half-life [23]: ≤ 5 min
- t1/2 (Plasma [5]): 13 min
- solubility kinetic [14]: 6 µM (≈ 1.7 µg/mL)
SMILES: CC(C)c1cc(C(=O)Nc2ccc(F)c(Cl)c2)no1
- Activity (HEK293 [22]): inactive
- Activity (Renilla): inactive
- Activity [4]: 242%
- Activity [19]: Active
- Activity [20]: Active

SMILES: CC(C)c1cc(C(=O)Nc2ncco2)no1
- Activity [4]: inactive

SMILES: CC(C)c1cc(C(=O)Nc2nc3ccccc3n2C)no1
- Activity [4]: 219%

SMILES: O=C(Nc1ccc(F)c(Cl)c1)c1cc(-c2ccccc2)on1
- Activity [4]: inactive

SMILES: Cc1ccccc1NC(=O)c1cc(C(C)C)on1
- Activity [4]: 125%

SMILES: Cc1cccc(NC(=O)c2cc(C(C)C)on2)c1
- Activity [4]: 150%

SMILES: O=C(CCCCCCC(=O)Nc1ccccc1)NO
- Activity (Renilla): Active
- Activity [19]: Active

SMILES: CC(C)c1cc(NC(=O)c2ccc(F)c(Cl)c2)on1
- Activity [4]: 137%

- t1/2 (Liver [11]): < 5 min
- t1/2 (Plasma [5]): 8 min
- solubility kinetic [14]: 59 µM (≈ 13.6 µg/mL)
SMILES: CC(C)c1cc(C(=O)Nc2ccccc2)no1
- Activity [4]: 190%

- t1/2 (Liver [11]): < 5 min
- t1/2 (Plasma [5]): 76 min
SMILES: Cc1c(C(=O)Nc2ccc(F)c(Cl)c2)noc1C(C)C
- Activity [4]: 182%

SMILES: CC(C)c1cc(C(=O)Nc2nccs2)no1
- Activity [4]: 166%

SMILES: COc1cccc(NC(=O)c2cc(C(C)C)on2)c1
- Activity [4]: 147%

SMILES: CC(C)c1cc(C(=O)Nc2ccc(F)cc2)no1
- Activity [4]: 182%

SMILES: CC(C)c1cc(NC(=O)Nc2ccc(F)c(Cl)c2)no1
- Activity [4]: inactive

SMILES: O=C(Nc1ccc(F)c(Cl)c1)c1ccon1
- Activity [4]: inactive
